Source: ChEMBL document CHEMBL2434898, “New β-phospholactam as a carbapenem transition state analog: Synthesis of a broad-spectrum inhibitor of metallo-β-lactamases” (Bioorg Med Chem Lett, 2013)
Activity calls are given as the source filed them. No cut-off for these calls is given here.

Legend:
[1] = Inhibition of Metallo-beta-lactamase CcrA (unknown origin) assessed as inhibition of nitrocefin hydrolysis preincubated at 100 uM before substrate addition by spectrophotometry; settings: TDE = time-dependent effect
[2] = Inhibition of Metallo-beta-lactamase NDM1 (unknown origin) assessed as inhibition of nitrocefin hydrolysis preincubated at 100 uM before substrate addition by spectrophotometry; settings: TDE = time-dependent effect
[3] = Inhibition of Metallo-beta-lactamase Bla2 (unknown origin) assessed as inhibition of nitrocefin hydrolysis at 100 uM by spectrophotometry
Procedure, shortened: (§1)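 Purified metallo-β-lactamases (subclass B1: IMP-1, CcrA, Bla2, NDM-1; B3: L1) were mixed with inhibitor dissolved in DMSO with no pre-incubation before the hydrolysis assay. Activity is reported as percent inhibition.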

[4] = Inhibition of Metallo-beta-lactamase IMP-1 (unknown origin) assessed as inhibition of nitrocefin hydrolysis preincubated at 100 uM for 30 mins before substrate addition by spectrophotometry
Procedure, shortened: (§2)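 Each enzyme (IMP-1, CcrA, Bla2, NDM-1 of subclass B1; L1 of B3) was pre-incubated with inhibitor in DMSO for 30 min, then substrate hydrolysis was measured. Results are given as percent inhibition.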

[5] = Inhibition of Metallo-beta-lactamase Bla2 (unknown origin) assessed as inhibition of nitrocefin hydrolysis preincubated at 100 uM for 30 mins before substrate addition by spectrophotometry; procedure, shortened: as §2
[6] = Activation of metallo-beta-lactamase NDM1 (unknown origin) assessed as hydrolysis of nitrocefin at 100 uM by spectrophotometry; procedure, shortened: as §1
[7] = Inhibition of Metallo-beta-lactamase L1 (unknown origin) assessed as inhibition of nitrocefin hydrolysis at 100 uM by spectrophotometry; procedure, shortened: as §1
[8] = Inhibition of metallo-beta-lactamase L1 (unknown origin) assessed as inhibition of nitrocefin hydrolysis preincubated at 100 uM for 30 mins before substrate addition by spectrophotometry; procedure, shortened: as §2
[9] = Inhibition of Metallo-beta-lactamase NDM1 (unknown origin) assessed as inhibition of nitrocefin hydrolysis preincubated at 100 uM for 30 mins before substrate addition by spectrophotometry; procedure, shortened: as §2
[10] = Activation of metallo-beta-lactamase CcrA (unknown origin) assessed as hydrolysis of nitrocefin at 100 uM by spectrophotometry; procedure, shortened: as §1
[11] = Inhibition of Metallo-beta-lactamase IMP-1 (unknown origin) assessed as inhibition of nitrocefin hydrolysis preincubated at 100 uM before substrate addition by spectrophotometry; settings: TDE = time-dependent effect
[12] = Inhibition of Metallo-beta-lactamase Bla2 (unknown origin) assessed as inhibition of nitrocefin hydrolysis preincubated at 100 uM before substrate addition by spectrophotometry; settings: TDE = time-dependent effect
[13] = Inhibition of Metallo-beta-lactamase IMP-1 (unknown origin) assessed as inhibition of nitrocefin hydrolysis at 100 uM by spectrophotometry; procedure, shortened: as §1
[14] = Inhibition of metallo-beta-lactamase L1 (unknown origin) assessed as inhibition of nitrocefin hydrolysis preincubated at 100 before substrate addition by spectrophotometry; settings: TDE = time-dependent effect
[15] = Inhibition of Metallo-beta-lactamase CcrA (unknown origin) assessed as inhibition of nitrocefin hydrolysis preincubated at 100 uM for 30 mins before substrate addition by spectrophotometry; procedure, shortened: as §2

## CC(=O)OC1C2CCC(C(=O)O)N2P1(=O)O (stereo not given)
[1]
  inhibition: tde
[2]
  inhibition: tde
[3]
  inhibition: 22%
[4]
  inhibition: 70%
[5]
  inhibition: 94%
[6]
  Activity: Active
[7]
  inhibition: 37%
[8]
  inhibition: 70%
[9]
  inhibition: 53%
[10]
  Activity: Active
[11]
  inhibition: tde
[12]
  inhibition: tde
[13]
  inhibition: 48%
[14]
  inhibition: tde
[15]
  inhibition: 69%
